Square brackets hold non-standard residues; d marks the D form. Ends that are not written are not given here. Peptide text beside a SMILES is read from it. pGlu = O=C1CC[C@@H](C(=O)O)N1
How the values were obtained:
[1] = molecular target: T1, Drosophila melanogaster AnCE (Drosophila melanogaster, UniProt Q10714); settings: ref [17]; cited from earlier work
T1 sequence (Q10714 18-615): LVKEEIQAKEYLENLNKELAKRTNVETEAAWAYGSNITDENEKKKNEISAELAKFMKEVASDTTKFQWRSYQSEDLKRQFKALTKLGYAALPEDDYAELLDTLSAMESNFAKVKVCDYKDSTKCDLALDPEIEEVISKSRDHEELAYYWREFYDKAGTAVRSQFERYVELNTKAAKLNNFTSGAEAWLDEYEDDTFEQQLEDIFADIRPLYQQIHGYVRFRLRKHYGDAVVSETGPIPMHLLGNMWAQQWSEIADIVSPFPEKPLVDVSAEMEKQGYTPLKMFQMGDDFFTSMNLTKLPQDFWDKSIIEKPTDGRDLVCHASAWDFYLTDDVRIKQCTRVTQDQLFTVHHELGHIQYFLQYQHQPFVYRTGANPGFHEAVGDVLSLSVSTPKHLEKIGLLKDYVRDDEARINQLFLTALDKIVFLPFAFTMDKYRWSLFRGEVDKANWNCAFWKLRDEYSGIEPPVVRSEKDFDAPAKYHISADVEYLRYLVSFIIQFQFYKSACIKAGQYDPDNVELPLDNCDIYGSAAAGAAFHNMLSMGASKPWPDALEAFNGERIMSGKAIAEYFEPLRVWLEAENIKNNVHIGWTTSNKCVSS

ACE N- and C-domains = settings: mice; ref [7],[8]; cited from earlier work
ACE N-domain = settings: ref [9],[10]; cited from earlier work
[2] = molecular target: T1, Drosophila melanogaster AnCE; assay: Inhibition of AnCE with Abz-YRK; format: biochemical
[3] = molecular target: T1, Drosophila melanogaster AnCE; assay: Inhibition of Ang I to Ang II conversion by AnCE; format: biochemical; settings: pH 7.5, read-out: % inhibition of the conversion of Ang I to Ang II
Summary of the method: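 Recombinant D. melanogaster AnCE expressed in P. pastoris and purified by hydrophobic interaction and size-exclusion chromatography; diluted to 250 ng·μL−1 in reaction buffer containing 0.1 mg·mL−1 BSA. Reaction buffer is 0.1 m Hepes pH 7.5, 10 μm ZnSO4, 0.15 m NaCl, with Ang I (100 μm final) as substrate. Ang I consumption was quantified by HPLC-UV at 214 nm without and with 100 μm (initial) Ang II.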

## RPPGFSPFR [BK, bradykinin]
[1]
  cleavage by AnCE: inactivates BK
ACE N- and C-domains
  cleavage efficiency by ACE domains: cleaved with similar efficiency by both domains

## N-acetyl Ser–Asp–Lys–Pro
ACE N-domain
  degradation by ACE domain: the N-domain is solely responsible

## DRVYIHPFHL [Ang I, angiotensin I]
[1]
  cleavage by AnCE: converts Ang I to Ang II
ACE N- and C-domains
  in vivo conversion to Ang II by ACE domain: the C-domain is primarily responsible

## CC[C@H](C)[C@H](NC(=O)[C@H](CCCCN)NC(=O)[C@@H]1CCCN1C(=O)[C@H](CCCNC(=N)N)NC(=O)[C@@H]1CCCN1C(=O)[C@@H]1CCCN1C(=O)[C@H](CC(C)C)NC(=O)CNC(=O)[C@@H]1CCC(=O)N1)C(=O)N1CCC[C@H]1C(=O)N1CCC[C@H]1C(=O)O [BPPb, bradykinin-potentiating peptide-b] ([pGlu]GLPPRPKIPP-OH)
[2]
  Ki: 107 µM

## CC[C@H](C)[C@H](NC(=O)[C@H](Cc1ccc(O)cc1)NC(=O)[C@@H](NC(=O)[C@H](CCCNC(=N)N)NC(=O)[C@@H](N)CC(=O)O)C(C)C)C(=O)N[C@@H](Cc1c[nH]cn1)C(=O)N1CCC[C@H]1C(=O)N[C@@H](Cc1ccccc1)C(=O)O [Ang II, angiotensin II]
[3]
  inhibition at 100 µM: 73%
